HKDC1 inh: blocks human hexokinase HKDC1 activity; Q2TB90; recombinant HKDC1, G6PDH/diaphorase resazurin coupled fluorescence; inhibition, % at 20 µM; hit rate 0.16% among 340,000; AID 493160;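 active = inhibition above about 35% when tested at 20 µM, limit read from the data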;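 note: plate controls were DMSO wells with enzyme for no effect and DMSO wells lacking enzyme for full effect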
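Assay system: recombinant HKDC1 hexokinase; detection: coupled resazurin fluorescence, excitation 525 nm, emission 613 nm; benchmarks: DMSO-plus-enzyme-mix negative control, buffer-substituted positive control; compound dosing: single 20 µM dose; schedule: 90 min at room temperature in dark; also added: glucose plus 1 mM ATP as hexokinase substrates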
G6PDH counter: inhibits Leuconostoc G6PDH, flagging false hits in G6PDH-based assays; hit rate 0.12% among 200,000; inhibition, % at 5 µM; Purified L. mesenteroides G6PDH, diaphorase/resazurin coupled fluorescence, 45 min; AID 1020; in the data active = inhibition above about 50%
PfGluPho inh: PfG6PD (Plasmodium falciparum) enzyme inhibition; PfGluPho enzyme, NADPH resazurin-diaphorase fluorescence; inhibition, % at 20 µM; hit rate 0.78% among 350,000; AID 504690;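 active = inhibition reaching at least a set limit at 20 µM in the primary screen, cut at about 59% in these data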;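 note: 0% = DMSO wells with substrate and 100% = DMSO wells lacking glucose-6-phosphate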
Diaphorase act: activates diaphorase or chemically reduces, flagging diaphorase assay artifacts. Diaphorase/resazurin coupled assay, resorufin fluorescence, 16 min; hits give high values; 1 = vehicle wells, 0 = NADH-free wells. AID 1229. activation factor at 20 µM. hit rate 0.005% among 190,000;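 active = diaphorase activity raised at least twofold by the compound at 20 µM; inactive = activation factor below 2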
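Material: Purified diaphorase enzyme from Clostridium kluyveri | Buffer or medium: 50 mM HEPES pH 7.4 with 4.542 mM MgCl2, 0.005% Tween 20 | Times: 16 min enzyme reaction, ambient temperature | Signal: Red resorufin fluorescence at 544/590 nm excitation/emission | Measure: Increased resorufin signal from activators or reducing compounds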
Diaph inh CS: inhibits diaphorase or chemically oxidizes, flagging diaphorase assay artifacts; diaphorase resazurin-to-resorufin fluorescence, NADH, 16 min; bacterial (C. kluyveri) enzyme, not human; inhibition, % at 20 µM; hit rate 0.69% among 190,000; AID 1217;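 active = primary screen inhibition at 20 µM above a set limit, cut at about 50% in these data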;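 note: plate controls were DMSO with full reaction for no effect and wells lacking NADH for full effect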
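controls = No-NADH positive control and DMSO neutral control | system = Clostridium kluyveri diaphorase enzyme | timing = reaction incubation of 16 min at room temperature | signal = resorufin fluorescence 544/590 nm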
PfGluPho conf: PfG6PD inhibition, single-dose confirmed | shares compounds with PfGluPho inh | recombinant PfGluPho, NADPH-diaphorase-resazurin fluorescence | inhibition, % at 20 µM | hit rate 34% among 2,400 | AID 504753;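 active = inhibition of at least 50% at 20 µM in any single replicate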;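 note: 0% = DMSO with substrate and 100% = DMSO lacking glucose-6-phosphate substrate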
Diaphorase 10uM: counter-screen for P. falciparum G6PD inhibitors: diaphorase inhibitors, oxidizers; shares compounds with PfGluPho inh; hit rate 39% among 820; AID 504862; diaphorase-coupled resazurin reduction, fluorescence, NADPH 10 uM; inhibition, % at 20 µM;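 active = average inhibition reaching 50% or more with the compound at 20 µM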;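 note: resorufin red fluorescence formed as diaphorase reduces resazurin using NADPH; 0% = DMSO with enzyme and 100% = DMSO without enzyme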
Diaphorase 30uM: diaphorase inhibition or oxidation at 30 uM NADPH; shares compounds with PfGluPho inh; Diaphorase/resazurin coupled assay, resorufin fluorescence; inhibition, % at 20 µM; hit rate 29% among 820; AID 504863;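 active = inhibition averaging 50% or more, tested at 20 µM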;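 note: 0% = DMSO with enzyme and 100% = DMSO wells lacking diaphorase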
* = called active by the depositor; nt = no result shown. Only some compounds are listed: those with a hit (about 1.3% of all), similar ones and a draw of the others.

SMILES	HKDC1 inh	G6PDH counter	PfGluPho inh	Diaphorase act	Diaph inh CS	PfGluPho conf	others
Cc1cc(/C=C2\C(=N)N3N=C(c4ccco4)SC3=NC2=O)c(C)n1Cc1ccccc1	15	nt	-22	nt	nt	nt
c1ccc(OCCSc2nnc3sc4ccccc4n23)cc1	11	2	105*	0.8	16	98*	Diaphorase 10uM=88*;Diaphorase 30uM=74*
COc1ccc(C(=O)c2c(C(F)(F)F)oc3c2C(=O)c2ccccc2C3=O)cc1	17	54*	76*	0.9	7	35*	Diaphorase 10uM=28;Diaphorase 30uM=32
COc1ccc(N(CCN2C(=O)c3ccccc3C2=O)C(=O)c2cccc([N+](=O)[O-])c2)cc1	-1	24	3	0.9	6	nt
CC(=O)n1cc([C@H]2C=C(C(=O)N3CCN(Cc4ccccc4)CC3)O[C@@H](OCCCCO)C2)c2ccccc21	-1	-1	11	0.7	35	nt
Cc1ccc(C)c(S(=O)(=O)Nc2ccc(O)c(C(=O)O)c2)c1	-5	4	-18	0.9	8	nt
O=c1[nH]c2cc3c(cc2cc1CN(Cc1cccnc1)Cc1nnnn1Cc1ccco1)OCCO3	5	8	27	0.8	24	nt
Cc1ccc(-n2c(N)c(C(=O)N3CCN(C)CC3)sc2=S)cc1	-15	-18	79*	0.9	9	70*	Diaphorase 10uM=6;Diaphorase 30uM=8
C#CCOCCOCCOCCNc1nc(N2CCN(C(=O)CCCCCCCCCCNC(=O)Cn3cc(CCCCCN)nn3)CC2)nc(N2CCN(C(=O)CCCCCCCCCCNC(=O)[C@H](CO)n3cc(CCCCCN)nn3)CC2)n1	-7	nt	62*	nt	nt	21
CCn1c(=O)n(CC)c2cc(N3CCCC3)c(NC(=O)c3cccc(C)c3)cc21	2	nt	71*	nt	nt	84*	Diaphorase 10uM=-10;Diaphorase 30uM=9
Cc1nc2cc(NC(=O)c3ccc(Br)s3)ccc2s1	-7	nt	67*	nt	nt	30
CCS(=O)(=O)N1CCN(c2ccc([N+](=O)[O-])c(NC(C)c3ccccc3)c2)CC1 (stereo not drawn)	9	7	78*	0.8	22	54*	Diaphorase 10uM=34;Diaphorase 30uM=24
COc1cccc(/C=C/C(=O)OCC(=O)Nc2nnc(-c3ccccc3)o2)c1	1	nt	-11	nt	nt	nt
Nc1ccc2ccc(O)cc2c1	15	nt	32	nt	nt	nt
O=C(Cn1cc(CNC(=O)C2CCCCC2)nn1)Nc1cc(C(F)(F)F)ccc1Cl	-3	nt	-7	nt	nt	nt
O=C1c2ccccc2C(Nc2ccc3c(c2)OCO3)N1Cc1ccc2c(c1)OCO2 (stereo not drawn)	7	-15	60*	0.7	34	44
O=c1[nH]c2ccc(NS(=O)(=O)c3ccc(F)c(Cl)c3)cc2[nH]1	3	nt	63*	nt	nt	16
Cc1ccc(-n2c(N)c(C(=O)Nc3c(C)n(C)n(-c4ccccc4)c3=O)c3nc4ccccc4nc32)cc1	4	-10	-1	0.7	28	nt
CCN(CC)c1ccc(NC(=O)c2ccccc2)cc1S(=O)(=O)Nc1ccccc1OC	-14	6	74*	0.8	22	31
COc1cc(-c2nnc(-c3cc(OC)c(OC)c(OC)c3)o2)cc(OC)c1OC	-6	1	10	0.9	14	nt
COC(=O)[C@@H](Cc1ccccc1)NC(=O)Cn1cnc2c(SC)nc(N)nc21	-1	nt	10	nt	nt	nt
COc1ccc(OCC(=O)OCC(=O)NC2CCCCC2C)cc1 (stereo not drawn)	-5	nt	13	nt	nt	nt
O=C(Cc1csc(N2CCOCC2)n1)N/N=C/c1ccc(O)c(O)c1O	22	-2	72*	0.2	83*	62*	Diaphorase 10uM=57*;Diaphorase 30uM=64*
Nc1cc(N)c(OCC(F)(F)F)cc1OCC(F)(F)F	21	51*	99*	0.5	50*	94*	Diaphorase 10uM=34;Diaphorase 30uM=22
Oc1c(Cl)cc(Cl)c2c1NCCC2	10	-16	78*	0.4	64*	37
SMILES	HKDC1 inh	G6PDH counter	PfGluPho inh	Diaphorase act	Diaph inh CS	PfGluPho conf	others
CC1(OC(=O)C2CCCC2)C(=O)C=C2C=C(c3ccsc3)N(CC3CC3)C=C2C1=O (stereo not drawn)	21	nt	68*	nt	nt	50*	Diaphorase 10uM=12;Diaphorase 30uM=14
O=c1c2cc(F)ccc2sn1-c1ccccc1Cl	nt	nt	123*	nt	nt	110*	Diaphorase 10uM=-33;Diaphorase 30uM=2
CC1CCCCC12NC(=O)N(CC(=O)OCC(=O)N(C)C1CCCCC1)C2=O (stereo not drawn)	-3	nt	-2	nt	nt	nt
C=CCn1c2ccccc2c2nnc(SCCN3CCCCC3)nc21	0	nt	8	nt	nt	nt
COc1ccc(Cl)cc1/C=N/NC(=O)c1c(-c2ccccc2)noc1C	4	nt	127*	nt	nt	99*	Diaphorase 10uM=96*;Diaphorase 30uM=83*
COc1ccc(C(=O)Nc2sc(C)c(-c3ccccc3)c2C#N)cc1OC	1	0	67*	0.8	16	-10
C#CCN1C(=O)S/C(=C\c2ccc(-c3ccc(C(=O)O)cc3C)o2)C1=O	12	nt	6	nt	nt	nt
COc1ccc(C(C)=O)cc1CSCCC(=O)O	0	-2	8	0.9	11	nt
O=C1COc2ccc(-c3csc(NCCc4ccccc4)n3)cc2N1	-7	-2	61*	0.8	22	9
COc1ccccc1N1CCN(C2=Nc3cccc4cccc2c34)CC1	14	3	4	0.9	6	nt
Oc1ccc(-c2cn3c(n2)SCC3)cc1	-10	0	-12	1	4	nt
COc1cc(Cl)ccc1NC(=O)COc1ccccc1C(=O)N1CCN(c2ccc(O)cc2)CC1	-2	6	68*	0.8	21	42
Cc1c(C(=O)Nc2nc(-c3ccccn3)cs2)oc2ccccc12	-6	nt	62*	nt	nt	25
CCCOc1ccccc1C(=O)N(Cc1cccc(Br)c1)C1CCS(=O)(=O)C1 (stereo not drawn)	-2	nt	6	nt	nt	nt
NC(=O)c1c(NC(=O)c2ccc(F)cc2)sc2c1CCC2	-2	nt	47	nt	nt	nt
O=C(Nc1scc(-c2ccccc2)c1C(=O)O)c1ccccc1F	-2	nt	32	nt	nt	nt
COc1cc(N)c2ncsc2c1	13	nt	69*	nt	nt	72*	Diaphorase 10uM=-11;Diaphorase 30uM=-11
CC(=O)NCCc1nc2cc(NC(=O)COc3ccc(C)cc3)ccc2n1C	-6	nt	8	nt	nt	nt
O=C(CNc1ccc2c(c1)OCO2)N/N=C\c1cn(Cc2ccccc2)c2ccccc12	-4	8	67*	0.8	21	51*	Diaphorase 10uM=-10;Diaphorase 30uM=16
CCSc1nc2c([nH]1)c(=O)n(C)c(=S)n2C	-1	nt	62*	nt	nt	41
CCN=c1scc(C)n1/N=C/c1cc(Br)c(O)c(Br)c1	1	-5	3	0.8	25	nt
O=C(Nc1ccc([N+](=O)[O-])cc1Cl)c1cccc([N+](=O)[O-])c1	nt	nt	5	nt	nt	nt
O=C1c2ccccc2S(=O)N1c1cccc(F)c1 (stereo not drawn)	nt	nt	31	nt	nt	nt
CSCc1c(C(=O)Nc2ccc3c(c2)OCO3)oc2ccccc12	4	nt	68*	nt	nt	3
Cc1nnc(N/N=C/c2ccc(-c3ccc(Br)cc3)o2)n1N	5	9	61*	0.9	15	48
CSc1nc(=NC(C)=O)ss1	-9	25	68*	1	4	38

Assay outcomes deposited in PubChem by Sanford-Burnham Center for Chemical Genomics.
